Results on 37 molecules are retold here after ChEMBL document CHEMBL4007404, “Identification of High-Potency Human TLR8 and Dual TLR7/TLR8 Agonists in Pyrimidine-2,4-diamines” (J Med Chem, 2017).

Calls of active or inactive are those of the source. No cut-off for these calls is given here.

Test [1] addresses T1, Toll-like receptor 8 (Homo sapiens, UniProt Q9NR97).
T1 sequence (Q9NR97 whole entry): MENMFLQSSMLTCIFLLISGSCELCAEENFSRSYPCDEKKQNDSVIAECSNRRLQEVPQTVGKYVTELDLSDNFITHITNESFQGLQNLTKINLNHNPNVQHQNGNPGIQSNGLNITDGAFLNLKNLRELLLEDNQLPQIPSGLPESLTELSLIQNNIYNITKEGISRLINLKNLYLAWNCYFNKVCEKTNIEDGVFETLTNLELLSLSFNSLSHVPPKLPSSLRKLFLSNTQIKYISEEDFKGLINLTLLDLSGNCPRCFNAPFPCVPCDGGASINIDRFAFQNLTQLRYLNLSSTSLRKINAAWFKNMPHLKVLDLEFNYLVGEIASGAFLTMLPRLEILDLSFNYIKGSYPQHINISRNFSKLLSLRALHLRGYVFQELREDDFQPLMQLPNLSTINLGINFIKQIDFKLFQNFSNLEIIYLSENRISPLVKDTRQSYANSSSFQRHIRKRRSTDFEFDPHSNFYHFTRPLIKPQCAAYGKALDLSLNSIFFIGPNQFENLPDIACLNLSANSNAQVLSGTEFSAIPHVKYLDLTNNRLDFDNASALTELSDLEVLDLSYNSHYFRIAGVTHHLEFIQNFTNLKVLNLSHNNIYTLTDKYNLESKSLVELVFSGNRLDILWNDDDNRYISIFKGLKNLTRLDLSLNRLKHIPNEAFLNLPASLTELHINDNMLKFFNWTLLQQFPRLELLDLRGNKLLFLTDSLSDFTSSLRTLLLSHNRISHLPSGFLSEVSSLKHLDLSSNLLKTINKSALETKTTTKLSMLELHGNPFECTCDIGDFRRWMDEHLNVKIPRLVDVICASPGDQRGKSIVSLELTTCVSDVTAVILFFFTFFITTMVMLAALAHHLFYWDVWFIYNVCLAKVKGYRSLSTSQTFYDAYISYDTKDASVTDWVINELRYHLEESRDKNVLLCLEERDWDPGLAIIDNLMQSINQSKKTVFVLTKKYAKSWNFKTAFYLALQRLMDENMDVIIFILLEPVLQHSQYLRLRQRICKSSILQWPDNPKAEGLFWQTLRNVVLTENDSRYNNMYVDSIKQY
As to the kind of experiment: Agonist activity at human TLR8 expressed in HEK293 cells co-expressing secreted alkaline phosphatase assessed as induction of NF-kappaB/AP-1 promoter activity by measuring increase in secreted alkaline phosphatase level by spectrophotometric method. The class given is cell-based. The essentials: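 HEK293 cells stably co-transfected with the relevant human TLR (2, 3, 4, 5, 7, 8 or 9) plus an NF-κB/AP-1-driven secreted alkaline phosphatase reporter, kept in selection medium. Cells at ~10⁵ cells/ml were exposed to graded concentrations of stimuli in 384-well format, liquid-handler assisted. Supernatant sAP was read at 620 nm with an alkaline phosphatase-specific chromogen.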

The target in test [2] is T2, Toll-like receptor 8 (Homo sapiens) (UniProt Q9NR97).
T2 sequence (whole entry): T1 sequence (Q9NR97 whole entry)
Nature of the test: Agonist activity at TLR8 in human PBMC assessed as induction of TNF-alpha production after 16 hrs by multiplexed immunoassay. The essentials:
(§1)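 Fresh human PBMCs were isolated from venous blood in cell preparation tubes. They were stimulated at 10^5 cells per well for 16 h with graded compound concentrations. Supernatants were taken off by centrifugation and assayed in duplicate on a 41-analyte magnetic bead cytokine/chemokine multiplex panel. Panel analytes include IFN-α2, IFN-γ, IL-12 (p40) and TNF-α.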

Test [3] deals with T3, Toll-like receptor 7 (Homo sapiens) (UniProt Q9NYK1).
T3 sequence (whole entry): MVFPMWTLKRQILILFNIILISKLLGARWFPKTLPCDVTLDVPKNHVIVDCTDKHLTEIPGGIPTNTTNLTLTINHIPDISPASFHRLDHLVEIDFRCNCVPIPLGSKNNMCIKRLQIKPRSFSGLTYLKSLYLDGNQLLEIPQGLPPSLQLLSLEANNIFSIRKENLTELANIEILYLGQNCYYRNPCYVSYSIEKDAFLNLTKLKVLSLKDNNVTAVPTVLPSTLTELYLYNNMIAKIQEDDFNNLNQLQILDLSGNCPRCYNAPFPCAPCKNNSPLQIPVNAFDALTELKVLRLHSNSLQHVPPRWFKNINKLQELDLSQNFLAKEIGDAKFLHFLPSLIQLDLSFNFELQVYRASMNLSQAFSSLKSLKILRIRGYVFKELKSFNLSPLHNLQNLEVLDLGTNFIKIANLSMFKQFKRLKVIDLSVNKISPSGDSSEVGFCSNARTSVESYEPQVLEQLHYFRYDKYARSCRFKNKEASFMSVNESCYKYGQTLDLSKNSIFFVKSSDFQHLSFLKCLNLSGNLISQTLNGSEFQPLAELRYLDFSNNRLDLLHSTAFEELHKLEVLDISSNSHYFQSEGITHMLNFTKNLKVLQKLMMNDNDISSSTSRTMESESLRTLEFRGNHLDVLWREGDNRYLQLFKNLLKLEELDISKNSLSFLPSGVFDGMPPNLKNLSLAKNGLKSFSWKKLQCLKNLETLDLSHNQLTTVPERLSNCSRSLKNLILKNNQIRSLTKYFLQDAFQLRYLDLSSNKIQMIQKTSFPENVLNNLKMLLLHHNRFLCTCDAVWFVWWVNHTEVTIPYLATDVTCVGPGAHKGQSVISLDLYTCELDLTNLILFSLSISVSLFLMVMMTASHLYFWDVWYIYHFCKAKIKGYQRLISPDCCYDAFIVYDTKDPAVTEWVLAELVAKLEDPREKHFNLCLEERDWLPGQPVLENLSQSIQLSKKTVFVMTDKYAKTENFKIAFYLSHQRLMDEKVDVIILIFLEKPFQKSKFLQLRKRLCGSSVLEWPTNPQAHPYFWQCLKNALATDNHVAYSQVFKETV
Nature of the test: Agonist activity at TLR7 in human PBMC assessed as induction of IFN-alpha production after 16 hrs by multiplexed immunoassay. The essentials: as §1

Test [4] concerns the target T2, Toll-like receptor 8 (Homo sapiens). As to the kind of experiment: Agonist activity at TLR8 in human PBMC assessed as induction of IFN-gamma production after 16 hrs by multiplexed immunoassay. The essentials:
as §1

For test [5] the target is unchanged. Nature of the test: Agonist activity at TLR8 in human PBMC assessed as induction of IL-12p40 production after 16 hrs by multiplexed immunoassay. The procedure, abridged: as §1
Test [6] shares this target. As to the kind of experiment: Agonist activity at human TLR8 expressed in HEK293 cells co-expressing secreted alkaline phosphatase assessed as induction of NF-kappaB/AP-1 promoter activity by measuring increase in secreted alkaline phosphatase level at 100 uM by spectrophotometric method. The class given is cell-based. The essentials: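 HEK293 cells stably co-transfected with human TLR8 and NF-κB/AP-1-driven secreted alkaline phosphatase, kept in selection medium. Cells seeded at ~10⁵ cells/ml in 384-well plates with graded stimulus concentrations. Supernatant sAP read spectrophotometrically at 620 nm with an alkaline phosphatase-specific chromogen. TLR-2/-3/-4/-5/-9 reporter lines served as counter-screens.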

For test [7], the target named is T3, Toll-like receptor 7 (Homo sapiens). Nature of the test: Agonist activity at human TLR7 expressed in HEK293 cells co-expressing secreted alkaline phosphatase assessed as induction of NF-kappaB/AP-1 promoter activity by measuring increase in secreted alkaline phosphatase level at 100 uM by spectrophotometric method. The class given is cell-based.

As for `CCCCNc1nc(N)nc(C)c1CCCCCc1ccccc1`, the EC50 – broadly, the concentration at which the effect is half-maximal – in test [1] is 830 nM.

For the molecule `CCCCNc1nc(N)nc(C)c1CCCN1CCCCCC1`, the EC50 in test [1] came to 178 nM.

As for `CCCCNc1nc(N)nc(C)c1CCCN1CCCC1`, in test [1], the EC50 stood at 110 nM.

For the molecule `CCCCNc1nc(N)nc(C)c1CCCn1c(C)nc2ccccc21`, the result in test [2], in test [3], in test [4] and in test [5] was Active. Further, the EC50 in test [1] turned out to be 366 nM.

In the case of `CCCCNc1nc(N)nc(C)c1CCCC1CCCCC1`, the result in test [6] was inactive.

In the case of `CCCCNc1nc(N)nc(C)c1CC`, the EC50 in test [1] was found to be 1660 nM.

In the case of `CCCCNc1nc(N)nc(C)c1CCCCO`, the EC50 in test [1] amounted to 1310 nM.

On to `CCCCNc1nc(N)nc(C)c1C#C[Si](C)(C)C`, for which the outcome in test [7] was inactive. In addition, the EC50 in test [1] was 9240 nM.

`CCCCNc1nc(N)nc(C)c1C`: the EC50 in test [1] turned out to be 3280 nM.

In the case of `CCCCNc1nc(N)nc(C)c1CCc1ccccc1`, the concentration giving a half-maximal response (EC50) in test [1] amounted to 1190 nM.

For the molecule `CCCCNc1nc(N)nc(C)c1CCCN(CC)CC`, the result in test [7] was inactive. Further, the EC50 in test [1] came to 254 nM.

For `CCCCNc1nc(N)nc(C)c1CCCN1CCN(C)CC1`, in test [1], the EC50 was 179 nM.

In the case of `C#Cc1c(C)nc(N)nc1NCCCC`, the result in test [7] was inactive. Further, the EC50 in test [1] was 4900 nM.

As for `CCCCNc1nc(N)nc(C)c1CCCN1C(=O)c2ccccc2C1=O`, in test [1], the EC50 was determined as 453 nM.

As to `CCCCNc1nc(N)nc(C)c1C#CCN1CCCCC1`, in test [7], the outcome was inactive. Besides, the EC50 in test [1] was determined as 3790 nM.

As to `CCCCNc1nc(N)nc(C)c1CCCN1Cc2ccccc2C1`, the outcome in test [2], in test [4] and in test [5] was Active. Further, in test [1], the EC50 was determined as 29 nM.

Take `CCCCNc1nc(N)nc(C)c1CCCN1CCCCC1`: the outcome in test [2], in test [4] and in test [5] was Active. Moreover, the EC50 in test [1] was determined as 133 nM.

Consider `CCCCNc1nc(N)nc(C)c1CCCN1CCNCC1`, for which the EC50 in test [1] was 500 nM.

As to `CCCCNc1nc(N)nc(C)c1CCCCN1CCOCC1`, the EC50 in test [1] came out at 128 nM.

Regarding `CCCCCc1c(C)nc(N)nc1NCCCC`, in test [1], the EC50 stood at 1220 nM.

As for `CCCCNc1nc(N)nc(C)c1CCC(C)(C)O`, the EC50 in test [1] came out at 3140 nM.

Regarding `CCCCNc1nc(N)nc(C)c1CCCN1CCN(C(=O)OC(C)(C)C)CC1`, the outcome in test [7] was inactive. Also, the EC50 in test [1] came out at 300 nM.

With `CCCCNc1nc(N)nc(C)c1CCCN1CCN(c2ccccc2)CC1`, the EC50 in test [1] was 92 nM.

Take `CCCCNc1nc(N)nc(C)c1CCCN(C)C`: the EC50 in test [1] stood at 126 nM.

For the molecule `CCCCNc1nc(N)nc(C)c1CCCN(C)CCOC`, the EC50 in test [1] is 203 nM.

Take `CCCCNc1nc(N)nc(C)c1CCCC`: the EC50 in test [1] is 780 nM.

For the molecule `CCCCNc1nc(N)nc(C)c1C#CCc1ccccc1`, the result in test [7] and in test [6] was inactive.

For `CCCCNc1nc(N)nc(C)c1CCCN1CCOCC1`, the EC50 in test [1] came to 280 nM.

As to `CCCCNc1nc(N)nc(C)c1CCCn1cncn1`, the EC50 in test [1] was found to be 1050 nM.

With `CCCCNc1nc(N)nc(C)c1CCCC(C)(C)O`, the EC50 in test [1] turned out to be 1220 nM.

As for `CCCC#Cc1c(C)nc(N)nc1NCCCC`, in test [7], the outcome was inactive. Moreover, the EC50 in test [1] came to 5000 nM.

As to `CCCCNc1nc(N)nc(C)c1C#CCN1CCOCC1`, in test [7], the result was inactive. For the same molecule, in test [1], the EC50 turned out to be 16200 nM.

`CCCCNc1nc(N)nc(C)c1CCCN1CCSCC1`: in test [1], the EC50 was 167 nM.

Take `CCCCNc1nc(N)nc(C)c1CCCn1cccn1`: the EC50 in test [1] came to 1050 nM.

As to `CCCCNc1nc(N)nc(C)c1CCCn1ccc2ccccc21`, the EC50 in test [1] turned out to be 1100 nM.

On to `CCCCNc1nc(N)nc(C)c1CCCc1ccccc1`, for which, in test [3], the result was Active. The outcome in test [4] was inactive. The EC50 in test [1] is 749 nM.

Take `CCCCNc1nc(N)nc(C)c1CCCCc1ccccc1`: in test [1], the EC50 came out at 857 nM.
